The target in test [1] is T1, Recombinant human Dok1 PTB domain (amino acids 140–268) (Homo sapiens, UniProt Q99704).
T1 sequence (Q99704 140-268): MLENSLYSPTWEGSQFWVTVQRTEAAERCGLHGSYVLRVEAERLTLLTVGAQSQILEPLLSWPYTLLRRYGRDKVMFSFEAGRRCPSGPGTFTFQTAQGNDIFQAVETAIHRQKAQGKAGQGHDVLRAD
It counts as binding. The essentials: (§1)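 On a BIAcore 3000, ~4000 RU streptavidin was amine-coupled to CM5 chips at 25°C, then 50–150 RU biotinylated human phosphotyrosine peptides (CD200R tail, singly or doubly phosphorylated) were captured. Increasing concentrations of monomeric recombinant soluble PTB domain were passed over at 37°C to reach equilibrium binding. Signal from non-phosphorylated-peptide or streptavidin-only flow cells was subtracted, and the data were fitted to hyperbolas.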

Test [2] deals with T2, Recombinant human Dok2 PTB domain (amino acids 133–259) (Homo sapiens, UniProt O60496).
T2 sequence (O60496 133-259): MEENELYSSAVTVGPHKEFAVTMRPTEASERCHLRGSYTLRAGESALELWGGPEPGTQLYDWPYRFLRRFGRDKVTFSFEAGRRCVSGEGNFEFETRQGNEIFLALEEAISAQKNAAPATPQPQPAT
It counts as binding. The essentials:
as §1

Test [3] concerns the target CD200R pY3 peptide (human). Kind of test: SPR. For orientation: SPR reads the build-up and loss of mass on a sensor chip optically.
Test [4] addresses CD200R pY1,3 peptide (human). Kind of test: SPR.
The target of test [5] is CD200R pY1 peptide (human). The test can be described thus: SPR.
For test [6], the target named is CD200R pY1,2 peptide (human). The test can be described thus: SPR.
Test [7] concerns the target T3, Recombinant human Dok1 PTB domain (amino acids 140-268) (human, UniProt Q99704 140-268).
T3 sequence (looked up): T1 sequence (Q99704 140-268)
The test can be described thus: SPR.

Test [8] deals with T4, Recombinant human Dok2 PTB domain (amino acids 133-259) (human, UniProt O60496 133-259).
T4 sequence (looked up): T2 sequence (O60496 133-259)
The test can be described thus: SPR.

Consider eleven molecules from PMC2788151 (Journal of immunology (Baltimore, Md. : 1950), 2009).

Non-standard residues stand in square brackets, D forms with d. Residues, ends and D or L forms follow the SMILES beside them. No end group written: not given here. *: point of attachment. Biotin = O=C1N[C@H]2[C@H](CS[C@H]2CCCCC(=O)*)N1; pY = N[C@@H](Cc1ccc(OP(=O)(O)O)cc1)C(=O)O

Sequence of CD200R pY3 peptide (human) (Q8TD46 309-329): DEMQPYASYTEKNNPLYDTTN

The term Kd denotes the free concentration of one partner at which half of the binding sites on the other are occupied at equilibrium, for simple one-to-one binding. Regarding `CSCC[C@H](NC(=O)[C@H](CCC(=O)O)NC(=O)CCCC[C@@H]1SC[C@@H]2NC(=O)N[C@@H]21)C(=O)N[C@@H](Cc1ccccc1)C(=O)N[C@@H](CCC(=O)O)C(=O)N[C@@H](CC(N)=O)C(=O)N1CCC[C@H]1C(=O)N[C@@H](CC(C)C)C(=O)N[C@@H](Cc1ccc(OP(=O)(O)O)cc1)C(=O)NCC(=O)N[C@@H](CO)C(=O)N[C@@H](CC(C)C)C(=O)N[C@@H](CO)C(=O)N[C@@H](CO)C(=O)O` [SHIP pY1022] (Biotin-EMFENPL[pY]GSLSS-OH), in test [1], the equilibrium dissociation constant (Kd) was 13 µM.

For the molecule `CSCC[C@H](NC(=O)[C@H](CCC(=O)O)NC(=O)[C@H](CC(=O)O)NC(=O)CCCC[C@@H]1SC[C@@H]2NC(=O)N[C@@H]21)C(=O)N[C@@H](CCC(N)=O)C(=O)N1CCC[C@H]1C(=O)N[C@@H](Cc1ccc(OP(=O)(O)O)cc1)C(=O)N[C@@H](C)C(=O)N[C@@H](CO)C(=O)N[C@@H](Cc1ccc(O)cc1)C(=O)N[C@H](C(=O)N[C@@H](CCC(=O)O)C(=O)N[C@@H](CCCCN)C(=O)N[C@@H](CC(N)=O)C(=O)N[C@@H](CC(N)=O)C(=O)N1CCC[C@H]1C(=O)N[C@@H](CC(C)C)C(=O)N[C@@H](Cc1ccc(O)cc1)C(=O)N[C@@H](CC(=O)O)C(=O)N[C@H](C(=O)N[C@H](C(=O)N[C@@H](CC(N)=O)C(=O)O)[C@@H](C)O)[C@@H](C)O)[C@@H](C)O` [CD200R pY1] (Biotin-DEMQP[pY]ASYTEKNNPLYDTTN-OH), the equilibrium dissociation constant (Kd) in test [1] was 14 µM.

For the molecule `CSCC[C@H](NC(=O)[C@H](CCC(=O)O)NC(=O)[C@H](CC(=O)O)NC(=O)CCCC[C@@H]1SC[C@@H]2NC(=O)N[C@@H]21)C(=O)N[C@@H](CCC(N)=O)C(=O)N1CCC[C@H]1C(=O)N[C@@H](Cc1ccc(OP(=O)(O)O)cc1)C(=O)N[C@@H](C)C(=O)N[C@@H](CO)C(=O)N[C@@H](Cc1ccc(O)cc1)C(=O)N[C@H](C(=O)N[C@@H](CCC(=O)O)C(=O)N[C@@H](CCCCN)C(=O)N[C@@H](CC(N)=O)C(=O)N[C@@H](CC(N)=O)C(=O)N1CCC[C@H]1C(=O)N[C@@H](CC(C)C)C(=O)N[C@@H](Cc1ccc(OP(=O)(O)O)cc1)C(=O)N[C@@H](CC(=O)O)C(=O)N[C@H](C(=O)N[C@H](C(=O)N[C@@H](CC(N)=O)C(=O)O)[C@@H](C)O)[C@@H](C)O)[C@@H](C)O` [CD200R pY1,3] (Biotin-DEMQP[pY]ASYTEKNNPL[pY]DTTN-OH), the Kd in test [1] was determined as 6.2 µM; in test [2], 0.6 µM.

Regarding `CSCC[C@H](NC(=O)[C@H](CCC(=O)O)NC(=O)[C@H](CC(=O)O)NC(=O)CCCC[C@@H]1SC[C@@H]2NC(=O)N[C@@H]21)C(=O)N[C@@H](CCC(N)=O)C(=O)N1CCC[C@H]1C(=O)N[C@@H](Cc1ccc(OP(=O)(O)O)cc1)C(=O)N[C@@H](C)C(=O)N[C@@H](CO)C(=O)N[C@@H](Cc1ccc(OP(=O)(O)O)cc1)C(=O)N[C@H](C(=O)N[C@@H](CCC(=O)O)C(=O)N[C@@H](CCCCN)C(=O)N[C@@H](CC(N)=O)C(=O)N[C@@H](CC(N)=O)C(=O)N1CCC[C@H]1C(=O)N[C@@H](CC(C)C)C(=O)N[C@@H](Cc1ccc(O)cc1)C(=O)N[C@@H](CC(=O)O)C(=O)N[C@H](C(=O)N[C@H](C(=O)N[C@@H](CC(N)=O)C(=O)O)[C@@H](C)O)[C@@H](C)O)[C@@H](C)O` [CD200R pY1,2] (Biotin-DEMQP[pY]AS[pY]TEKNNPLYDTTN-OH), the Kd in test [1] is 8.4 µM.

`CSCC[C@H](NC(=O)[C@H](CCC(=O)O)NC(=O)[C@H](CC(=O)O)NC(=O)CCCC[C@@H]1SC[C@@H]2NC(=O)N[C@@H]21)C(=O)N[C@@H](CCC(N)=O)C(=O)N1CCC[C@H]1C(=O)N[C@@H](Cc1ccc(O)cc1)C(=O)N[C@@H](C)C(=O)N[C@@H](CO)C(=O)N[C@@H](Cc1ccc(O)cc1)C(=O)N[C@H](C(=O)N[C@@H](CCC(=O)O)C(=O)N[C@@H](CCCCN)C(=O)N[C@@H](CC(N)=O)C(=O)N[C@@H](CC(N)=O)C(=O)N1CCC[C@H]1C(=O)N[C@@H](CC(C)C)C(=O)N[C@@H](Cc1ccc(OP(=O)(O)O)cc1)C(=O)N[C@@H](CC(=O)O)C(=O)N[C@H](C(=O)N[C@H](C(=O)N[C@@H](CC(N)=O)C(=O)O)[C@@H](C)O)[C@@H](C)O)[C@@H](C)O` [CD200R pY3] (Biotin-DEMQPYASYTEKNNPL[pY]DTTN-OH): the Kd was 7.3 µM in test [1] and 1.4 µM in test [2].

For the molecule `CC[C@H](C)[C@H](NC(=O)[C@H](CCC(=O)O)NC(=O)[C@@H](NC(=O)CCCC[C@@H]1SC[C@@H]2NC(=O)N[C@@H]21)[C@@H](C)O)C(=O)N[C@H](C(=O)N[C@@H](CC(N)=O)C(=O)N1CCC[C@H]1C(=O)N[C@@H](CC(N)=O)C(=O)N[C@@H](Cc1ccc(OP(=O)(O)O)cc1)C(=O)N[C@@H](CCSC)C(=O)NCC(=O)N[C@H](C(=O)NCC(=O)N1CCC[C@H]1C(=O)O)C(C)C)[C@@H](C)CC` [SHIP pY917] (Biotin-TEIINPN[pY]MGVGP-OH), in test [1], the Kd turned out to be 13 µM.

As for “Recombinant human Dok2 PTB domain (amino acids 133-259) (from UniProt O60496 133-259) (domain or fragment)”, the figures for the equilibrium dissociation constant (Kd) in test [3] and in test [4] were 1.4 µM and 0.6 µM, respectively.

For “Recombinant human Dok1 PTB domain (amino acids 140-268) (from UniProt Q99704 140-268) (domain or fragment)”, the Kd in test [3] stood at 7.3 µM; in test [4] it was 6.2 µM; in test [5] it was 14 µM; in test [6], 8.4 µM.

Regarding Biotin-CMEENEL[pY]SSAV [Dok2 pY139 peptide], the Kd in test [7] was 3.3 µM.

As for Biotin-TEIINPN[pY]MGVGP [SHIP pY917 peptide], the Kd in test [8] is above 30 µM.

For the molecule Biotin-EMLENSL[pY]SPTW [Dok1 pY146 peptide], in test [7], the Kd amounted to 6.9 µM.
